Activity calls are given as the source filed them. No cut-off for these calls is given here.
Columns and labels:
Assay type in all cases: cell-based
Toll-like receptor 4 [1] = biological target: T1, Toll-like receptor 4 (Mus musculus, UniProt Q9QUK6); assay: Inhibition of TLR4 in LPS-stimulated mouse RAW264.7 cells assessed as reduction of NO production after 24 hrs
T1 sequence (Q9QUK6 whole entry): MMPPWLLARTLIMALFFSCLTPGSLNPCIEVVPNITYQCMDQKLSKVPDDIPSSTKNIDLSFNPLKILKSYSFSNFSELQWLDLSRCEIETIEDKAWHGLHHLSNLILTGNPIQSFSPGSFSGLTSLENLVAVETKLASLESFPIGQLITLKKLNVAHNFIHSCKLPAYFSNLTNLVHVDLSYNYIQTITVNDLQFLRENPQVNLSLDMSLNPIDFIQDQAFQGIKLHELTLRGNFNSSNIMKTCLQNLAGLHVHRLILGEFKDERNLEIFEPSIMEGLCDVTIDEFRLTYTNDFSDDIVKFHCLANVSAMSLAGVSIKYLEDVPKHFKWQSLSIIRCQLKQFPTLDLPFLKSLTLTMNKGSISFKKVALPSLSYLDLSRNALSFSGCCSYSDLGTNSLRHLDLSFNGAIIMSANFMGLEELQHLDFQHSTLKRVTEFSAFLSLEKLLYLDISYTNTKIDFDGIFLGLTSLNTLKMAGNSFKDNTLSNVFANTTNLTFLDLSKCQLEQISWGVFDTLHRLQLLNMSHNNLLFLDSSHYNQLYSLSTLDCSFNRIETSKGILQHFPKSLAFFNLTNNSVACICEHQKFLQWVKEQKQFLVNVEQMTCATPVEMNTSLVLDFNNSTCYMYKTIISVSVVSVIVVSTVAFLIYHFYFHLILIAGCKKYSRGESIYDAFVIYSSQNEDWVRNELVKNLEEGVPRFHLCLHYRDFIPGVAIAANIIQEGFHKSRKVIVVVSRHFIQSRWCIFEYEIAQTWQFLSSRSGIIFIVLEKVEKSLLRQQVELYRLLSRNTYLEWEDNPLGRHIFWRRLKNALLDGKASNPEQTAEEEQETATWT
In short: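 RAW 264.7 cells at 7.5×10^4/well were incubated 24 h, moved to fresh RPMI 1640, treated with vehicle or compound, and stimulated with LPS 20 ng/mL for 24 h. Nitrite in the medium was reacted with 2,3-diaminonaphthalene (0.05 mg/mL in 0.62 M HCl) for 15 min in the dark, NaOH was added, and […] was read at 450 nm.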

[2] = biological target: T2, Toll-like receptor 4 (Mus musculus) (UniProt Q9QUK6); assay: Inhibition of TLR4 in LPS-stimulated mouse BV2 cells assessed as reduction of NF-kappaB activation after 24 hrs by Dual-GLO luciferase assay; conditions: BV-2
T2 sequence (whole entry): T1 sequence (Q9QUK6 whole entry)
In short: (§1)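 BV-2 cells stably carrying an NF-κB dual-luciferase reporter were kept in DMEM/10% FBS with puromycin (3 μg/mL) and seeded at 1×10^4/well. After 24 h the medium was switched to Opti-MEM/0.5% FBS. Compound was added, followed by LPS 200 ng/mL for 24 h. Read-out was the Firefly/Renilla luciferase ratio (Dual-Glo).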

[3] = biological target: T2, Toll-like receptor 4 (Mus musculus); assay: (§2) Inhibition of TLR4 in LPS-stimulated mouse RAW264.7 cells assessed as reduction of IL1-beta production after 24 hrs by ELISA
In short: (§3)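 RAW 264.7 cells (5×10^5/well, 6-well plates) were treated with or without LPS and then with compound for 24 h. Cells were lysed and IL-1β was measured in the lysate by ELISA, normalized to total protein.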

Toll-like receptor 4 [4] = biological target: T1, Toll-like receptor 4; assay: as §2; in short: as §3
[5] = biological target: TLR7 and TLR8 (Mus musculus) (UniProt P58681+P58682); assay: Inhibition of TLR7/TLR8 in R848-stimulated mouse RAW264.7 cells at 0.6 uM after 24 hrs
Chain of TLR7 and TLR8 (Mus musculus) (P58681 whole entry, looked up): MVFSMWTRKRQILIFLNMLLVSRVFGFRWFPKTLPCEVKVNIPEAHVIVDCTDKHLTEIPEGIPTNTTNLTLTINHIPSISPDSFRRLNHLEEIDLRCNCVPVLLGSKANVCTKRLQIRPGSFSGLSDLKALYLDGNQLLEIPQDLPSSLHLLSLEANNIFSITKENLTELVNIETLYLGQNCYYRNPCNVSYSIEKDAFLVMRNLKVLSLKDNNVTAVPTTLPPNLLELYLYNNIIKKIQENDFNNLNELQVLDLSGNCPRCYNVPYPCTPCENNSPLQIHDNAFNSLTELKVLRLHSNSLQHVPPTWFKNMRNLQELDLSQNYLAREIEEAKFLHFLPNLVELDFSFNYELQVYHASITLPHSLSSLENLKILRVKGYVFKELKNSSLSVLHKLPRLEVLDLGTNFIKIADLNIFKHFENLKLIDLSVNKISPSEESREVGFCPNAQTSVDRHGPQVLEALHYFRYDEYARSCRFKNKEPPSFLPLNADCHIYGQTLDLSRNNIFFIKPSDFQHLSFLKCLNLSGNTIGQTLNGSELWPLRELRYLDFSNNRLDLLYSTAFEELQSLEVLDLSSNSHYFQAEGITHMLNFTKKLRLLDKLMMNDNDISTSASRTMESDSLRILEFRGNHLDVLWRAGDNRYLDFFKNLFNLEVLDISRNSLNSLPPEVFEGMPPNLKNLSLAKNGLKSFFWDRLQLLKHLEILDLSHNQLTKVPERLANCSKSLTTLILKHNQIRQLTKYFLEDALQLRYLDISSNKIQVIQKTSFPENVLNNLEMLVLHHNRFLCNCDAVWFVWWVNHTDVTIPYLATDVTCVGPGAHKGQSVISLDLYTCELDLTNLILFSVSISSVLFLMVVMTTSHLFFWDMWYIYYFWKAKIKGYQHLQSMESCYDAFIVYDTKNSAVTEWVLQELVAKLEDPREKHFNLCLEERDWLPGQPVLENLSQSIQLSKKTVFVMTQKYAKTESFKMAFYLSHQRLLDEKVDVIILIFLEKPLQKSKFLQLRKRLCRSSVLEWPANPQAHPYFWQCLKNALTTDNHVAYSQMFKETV
Chain of TLR7 and TLR8 (Mus musculus) (P58682 whole entry, looked up): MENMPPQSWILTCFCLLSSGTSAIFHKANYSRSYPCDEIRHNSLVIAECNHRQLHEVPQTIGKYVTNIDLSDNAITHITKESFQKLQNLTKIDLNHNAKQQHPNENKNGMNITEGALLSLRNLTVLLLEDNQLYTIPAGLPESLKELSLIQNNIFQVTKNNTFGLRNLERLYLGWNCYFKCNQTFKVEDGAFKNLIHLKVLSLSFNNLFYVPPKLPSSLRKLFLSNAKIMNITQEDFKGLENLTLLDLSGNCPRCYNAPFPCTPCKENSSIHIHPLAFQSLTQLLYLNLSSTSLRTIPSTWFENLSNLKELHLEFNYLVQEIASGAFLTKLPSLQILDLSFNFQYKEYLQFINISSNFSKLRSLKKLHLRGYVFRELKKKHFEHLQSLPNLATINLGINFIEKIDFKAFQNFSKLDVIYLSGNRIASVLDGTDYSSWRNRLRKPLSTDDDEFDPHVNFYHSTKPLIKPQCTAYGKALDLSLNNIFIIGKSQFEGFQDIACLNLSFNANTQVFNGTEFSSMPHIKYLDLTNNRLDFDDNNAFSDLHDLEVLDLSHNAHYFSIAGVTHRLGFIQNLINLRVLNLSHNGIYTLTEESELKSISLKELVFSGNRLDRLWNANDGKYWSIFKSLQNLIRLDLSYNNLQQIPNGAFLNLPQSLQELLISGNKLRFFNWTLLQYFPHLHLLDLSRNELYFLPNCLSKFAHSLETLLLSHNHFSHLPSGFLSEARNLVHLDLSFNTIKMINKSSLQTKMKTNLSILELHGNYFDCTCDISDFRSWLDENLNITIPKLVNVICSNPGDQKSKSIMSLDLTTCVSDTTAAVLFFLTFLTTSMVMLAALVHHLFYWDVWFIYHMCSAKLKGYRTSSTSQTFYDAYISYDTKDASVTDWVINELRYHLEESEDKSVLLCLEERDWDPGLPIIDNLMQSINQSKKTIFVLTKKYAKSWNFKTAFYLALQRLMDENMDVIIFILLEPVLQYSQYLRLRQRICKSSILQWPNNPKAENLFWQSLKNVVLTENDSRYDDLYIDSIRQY
In short: (§4)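 RAW 264.7 cells were stimulated with the TLR-selective ligand named in the line, in the presence or absence of compound (0.6 μM). NO was then measured by the nitrite protocol: 7.5×10^4 cells/well, RPMI 1640, 24 h. 2,3-diaminonaphthalene was added, then NaOH, and […] read at 450 nm. Mean ±SD of 3 experiments, each run in triplicate.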

RAW264.7 = assay: Cytotoxicity against mouse RAW264.7 cells assessed as cell viability up to 10 uM after 24 hrs by WST-1 assay; conditions: raw264.7, 24 h
In short: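 WST-1 viability assay: RAW 264.7 cells at 2×10^4 cells/well, cultured 24 h at 37°C, then moved to serum-free medium and treated with vehicle or compound (10 mM DMSO stocks) for 24 h. WST-1 reagent added for 30 min at 37°C; absorbance read at 490 nm.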

[6] = biological target: Toll-like receptor 1/2 (Mus musculus) (UniProt Q9QUN7+Q9EPQ1); assay: Inhibition of TLR1/TLR2 in Pam3CSK4-stimulated mouse RAW264.7 cells at 0.6 uM after 24 hrs; in short: as §4
[7] = biological target: T2, Toll-like receptor 4 (Mus musculus); assay: (§5) Inhibition of TLR4 in LPS-stimulated mouse RAW264.7 cells assessed as reduction of TNFalpha production after 24 hrs by ELISA
In short: (§6)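 RAW 264.7 cells (5×10^5/well, 6-well plates) were treated with or without LPS and then with compound for 24 h. Culture supernatant was harvested and clarified, and TNF-α was measured by ELISA.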

Toll-like receptor 4 [8] = biological target: T1, Toll-like receptor 4; assay: as §5; in short: as §6
[9] = biological target: T3, Toll-like receptor 3 (Mus musculus) (UniProt Q99MB1); assay: Inhibition of TLR3 in poly(I:C)-stimulated mouse RAW264.7 cells at 0.6 uM after 24 hrs; in short: as §4
T3 sequence (whole entry): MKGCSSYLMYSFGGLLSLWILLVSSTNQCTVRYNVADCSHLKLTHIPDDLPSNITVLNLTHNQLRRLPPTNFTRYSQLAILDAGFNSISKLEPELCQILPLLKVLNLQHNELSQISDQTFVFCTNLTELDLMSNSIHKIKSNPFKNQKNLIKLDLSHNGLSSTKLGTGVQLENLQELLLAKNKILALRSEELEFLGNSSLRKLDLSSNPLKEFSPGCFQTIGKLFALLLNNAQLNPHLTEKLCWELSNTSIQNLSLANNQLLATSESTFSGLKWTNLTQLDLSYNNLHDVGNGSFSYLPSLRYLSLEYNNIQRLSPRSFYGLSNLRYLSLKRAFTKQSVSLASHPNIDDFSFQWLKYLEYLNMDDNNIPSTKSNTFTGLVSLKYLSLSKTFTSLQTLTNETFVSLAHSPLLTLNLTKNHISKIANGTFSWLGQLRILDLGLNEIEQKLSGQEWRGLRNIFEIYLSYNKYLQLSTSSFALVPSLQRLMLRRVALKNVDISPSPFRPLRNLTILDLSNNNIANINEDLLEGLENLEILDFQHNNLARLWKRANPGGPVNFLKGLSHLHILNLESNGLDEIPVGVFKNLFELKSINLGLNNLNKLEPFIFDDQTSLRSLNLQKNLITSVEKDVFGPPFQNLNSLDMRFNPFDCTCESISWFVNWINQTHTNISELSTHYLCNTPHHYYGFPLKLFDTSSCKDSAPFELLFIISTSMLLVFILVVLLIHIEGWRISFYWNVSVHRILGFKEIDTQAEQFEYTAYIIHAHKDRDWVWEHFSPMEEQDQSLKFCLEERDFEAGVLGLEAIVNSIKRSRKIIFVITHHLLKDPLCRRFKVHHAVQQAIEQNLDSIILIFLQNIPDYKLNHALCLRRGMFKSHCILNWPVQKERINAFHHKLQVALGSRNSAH

TLR2/TLR6 (Mus musculus) = TLR2/TLR6 (Mus musculus) (UniProt Q9QUN7+Q9EPW9); assay: Inhibition of TLR2/TLR6 in FSL1-stimulated mouse RAW264.7 cells at 0.6 uM after 24 hrs; in short: as §4
[10] = biological target: T2, Toll-like receptor 4 (Mus musculus); assay: Inhibition of TLR4 in LPS-stimulated mouse BV2 cells assessed as reduction of NF-kappaB activation up to 10 uM after 24 hrs by Dual-GLO luciferase assay; conditions: BV-2; in short: as §1
[11] = biological target: T2, Toll-like receptor 4 (Mus musculus); assay: Inhibition of TLR4 in LPS-stimulated mouse RAW264.7 cells assessed as reduction of IL1-beta production at 3 to 10 uM after 24 hrs by ELISA; in short: as §3
[12] = biological target: T2, Toll-like receptor 4 (Mus musculus); assay: Inhibition of TLR4 in LPS-stimulated mouse RAW264.7 cells assessed as reduction of TNFalpha production at 3 to 10 uM after 24 hrs by ELISA; in short: as §6

SMILES	IC50 (Toll-like receptor 4 [1]) [nM]	also measured
COC(=O)C(=Cc1ccc(F)cc1)C(=O)OC	710	–
COC(=O)C(=Cc1ccccc1[N+](=O)[O-])C(=O)OC	310	IC50 [2]: 5920 nM; inhibition [2]: Dose-dependent effect; inhibition [3]: Dose-dependent effect; IC50 (Toll-like receptor 4 [4]): 420 nM; inhibition [5]: inactive; Activity (RAW264.7): Non-toxic; inhibition [6]: inactive; inhibition [7]: Dose-dependent effect; IC50 (Toll-like receptor 4 [8]): 1540 nM; inhibition [9]: inactive; inhibition (TLR2/TLR6 (Mus musculus)): Active
COC(=O)C(=Cc1ccccc1)C(=O)OC	820	–
O=C(O)C(=Cc1ccccc1)C(=O)O	930	–
COC(=O)C(=Cc1cccc(F)c1)C(=O)OC	2530	–
O=C(O)C(=Cc1ccccc1[N+](=O)[O-])C(=O)O	520	–
COC(=O)/C=C/c1ccccc1[N+](=O)[O-]	4530	–
COC(=O)C(=Cc1ccc(F)cc1F)C(=O)OC	420	–
COC(=O)C(=Cc1ccc(N(C)C)cc1)C(=O)OC	3110	–
COC(=O)C(Cc1ccccc1[N+](=O)[O-])C(=O)OC	> 100000	inhibition [10]: inactive; inhibition [11]: inactive; inhibition [12]: inactive
COC(=O)C(=Cc1ccc(OC)cc1)C(=O)OC	1240	–
COC(=O)C(=Cc1cccc([N+](=O)[O-])c1)C(=O)OC	2130	–
COC(=O)C(=Cc1ccccc1Cl)C(=O)OC	820	–
O=C(O)C(=Cc1ccccc1F)C(=O)O	410	–
COC(=O)C(=Cc1ccccc1OC)C(=O)OC	740	–
COC(=O)C(=Cc1ccccc1F)C(=O)OC	330	–
COC(=O)C(=Cc1ccc(Cl)cc1)C(=O)OC	1540	–
COc1ccc(C=C(C(=O)O)C(=O)O)cc1	1440	–
COC(=O)C(=Cc1ccc(OC)cc1OC)C(=O)OC	820	–
COC(=O)C(=Cc1ccc([N+](=O)[O-])cc1)C(=O)OC	820	–
COC(=O)C(=CC1CCCCC1)C(=O)OC	78200	–
COC(=O)C(=Cc1ccc(C(=O)OC)cc1)C(=O)OC	1330	–
COc1cc(/C=C/C(=O)CC(=O)/C=C/c2ccc(O)c(OC)c2)ccc1O [CURCUMIN]	6000	–
COC(=O)C(=Cc1cccc(OC)c1)C(=O)OC	3720	–
